Activity calls are given as the source filed them.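 The calls were made as follows, unless noted: active = current rise at least 3 SD above the untreated control mean in each of two repeat wells; inactive = the rest.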
Experiments:
[1] = nonspecific flux increase, KCNQ1-free cells – parental CHO cells, counter-screen for KCNQ1 potentiator project (AID 493006;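 active = duplicate-averaged activation above buffer control mean plus 5 SD of those controls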); details: parental CHO-K1 cells, FluxOR thallium flux, at 10 µM; active compounds read high
Summary of the method: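 Assay system: Untransfected host CHO-K1 cells with FluxOR thallium dye | Probe or stimulus: Potassium/thallium depolarization pulse | Schedule: Overnight 37 °C plating, 90 min RT dye, 20 min compound | Detection: Kinetic thallium-flux fluorescence | Read-out: Max-minus-min fluorescence over baseline, percent of buffer-to-R-L3 span | Benchmarks: Low control buffer, high control R-L3 activator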

[2] = molecular target: Potassium voltage-gated channel subfamily KQT member 1 (Homo sapiens) (UniProt P51787); experiment: enhancement of KCNQ1 channel thallium flux – FluxOR thallium flux, CHO cells, duplicates, confirmation (AID 493007;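 active = potentiation averaged over duplicate wells exceeding buffer-only control mean by more than 3 SD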;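 as to outcome: cells depolarized by a potassium plus thallium sulfate stimulus after compound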); details: KCNQ1 cell line, FluxOR thallium flux fluorescence, at 10 µM; active compounds read high, % of reference activator effect, buffer zero
Sequence of Potassium voltage-gated channel subfamily KQT member 1 (Homo sapiens) (P51787 whole entry, looked up): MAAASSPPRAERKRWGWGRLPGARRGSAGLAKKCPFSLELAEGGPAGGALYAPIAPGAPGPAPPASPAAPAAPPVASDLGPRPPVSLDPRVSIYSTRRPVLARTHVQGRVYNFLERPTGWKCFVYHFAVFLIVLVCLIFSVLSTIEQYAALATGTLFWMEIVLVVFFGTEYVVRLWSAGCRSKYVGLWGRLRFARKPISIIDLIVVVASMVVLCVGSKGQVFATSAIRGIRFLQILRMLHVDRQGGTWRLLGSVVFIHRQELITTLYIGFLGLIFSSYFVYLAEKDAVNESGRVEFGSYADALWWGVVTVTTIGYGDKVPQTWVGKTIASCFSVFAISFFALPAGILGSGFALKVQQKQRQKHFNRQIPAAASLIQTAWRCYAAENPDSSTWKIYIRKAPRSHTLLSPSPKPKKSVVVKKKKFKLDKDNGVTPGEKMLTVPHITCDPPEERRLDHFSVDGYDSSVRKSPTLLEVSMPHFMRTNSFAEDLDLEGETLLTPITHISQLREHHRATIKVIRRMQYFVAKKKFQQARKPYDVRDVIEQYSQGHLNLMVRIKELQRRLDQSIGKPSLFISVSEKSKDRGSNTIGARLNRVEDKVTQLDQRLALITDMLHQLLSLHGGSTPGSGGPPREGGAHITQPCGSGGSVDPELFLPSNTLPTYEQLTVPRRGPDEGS
Summary of the method: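 Material: KCNQ1-expressing CHO cell line; Incubation: FluxOR dye loading 90 min, compound exposure 20 min, room temperature; Detection: FluxOR Tl+ flux fluorescence, 10 s baseline plus 110 s recording; Read-out: percent activation between buffer and R-L3 responses; Control set: buffer-only wells as 0% and R-L3 activator as 100%; Replication: duplicate wells per compound.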

[3] = molecular target: Potassium voltage-gated channel subfamily KQT member 2 (Rattus norvegicus) (UniProt O88943); experiment: KCNQ2 thallium flux enhancement – KCNQ2-CHO-K1 cells, selectivity assay for KCNQ1 potentiator project (AID 493009;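 active = mean duplicate potentiation above the buffer control mean plus 5 SD of buffer wells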;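 also: assay conditions were tuned for KCNQ1 rather than KCNQ2 modulators; signal is max minus min fluorescence divided by baseline after thallium stimulus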); details: FluxOR thallium flux fluorescence, at 10 µM; active compounds read high, scaled: buffer 0, activator control 100
Sequence of Potassium voltage-gated channel subfamily KQT member 2 (Rattus norvegicus) (O88943 whole entry, looked up): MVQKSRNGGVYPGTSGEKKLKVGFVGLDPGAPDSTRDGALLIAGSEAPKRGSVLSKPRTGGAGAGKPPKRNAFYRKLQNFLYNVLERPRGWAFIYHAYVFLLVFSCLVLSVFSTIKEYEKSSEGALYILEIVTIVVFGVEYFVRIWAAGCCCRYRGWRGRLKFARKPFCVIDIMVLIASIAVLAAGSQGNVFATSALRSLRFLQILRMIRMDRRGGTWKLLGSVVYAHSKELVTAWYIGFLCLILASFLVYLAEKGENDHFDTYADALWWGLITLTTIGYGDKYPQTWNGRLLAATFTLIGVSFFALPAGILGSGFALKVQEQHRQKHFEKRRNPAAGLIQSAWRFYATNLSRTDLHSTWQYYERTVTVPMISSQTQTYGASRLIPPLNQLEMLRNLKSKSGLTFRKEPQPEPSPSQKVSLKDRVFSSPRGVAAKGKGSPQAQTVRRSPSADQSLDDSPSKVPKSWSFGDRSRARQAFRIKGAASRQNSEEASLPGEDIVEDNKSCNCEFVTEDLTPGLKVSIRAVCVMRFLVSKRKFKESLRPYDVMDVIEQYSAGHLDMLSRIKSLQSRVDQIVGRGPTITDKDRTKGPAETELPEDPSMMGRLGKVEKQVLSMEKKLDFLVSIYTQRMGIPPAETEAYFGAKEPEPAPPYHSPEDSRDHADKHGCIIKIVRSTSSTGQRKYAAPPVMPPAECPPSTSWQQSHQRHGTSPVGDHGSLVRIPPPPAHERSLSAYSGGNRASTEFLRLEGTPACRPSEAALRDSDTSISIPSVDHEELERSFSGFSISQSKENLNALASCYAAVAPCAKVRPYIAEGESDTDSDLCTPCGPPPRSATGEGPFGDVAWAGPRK

[4] = molecular target: Potassium voltage-gated channel subfamily KQT member 1 (Homo sapiens) (UniProt P51787); experiment: KCNQ1 activators by electrophysiology – IonWorks patch clamp, KCNQ1-CHO cells, orthogonal assay for KCNQ1 potentiator project, confirmation (AID 493184); details: automated patch clamp current, at 10 µM; active compounds read high
Summary of the method: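 assay system = KCNQ1-expressing CHO cells | medium = external bath solution at pH 7.4 | probe or stimulus = 2,000 ms depolarization, -90 to +40 mV | compound dosing = 10 µM final, single point | measured by = automated voltage clamp, amphotericin B perforated patch | measure = percent current increase versus pre-compound level | replication = duplicates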

Compound	activation [1]	potentiation [2]	potentiation [3]	outcome [4]	outcome [1]	outcome [2]	outcome [3]
COc1cccc(C(=O)NNC(=O)C(=O)Nc2cccc3ccccc23)c1	218% (active)	51.5% (active)	228% (active)	inactive			
COc1ccc(Nc2nc(-c3sc(C)nc3C)cs2)c(OC)c1				inactive	inactive	inactive	inactive
CCOC(=O)c1cnc(SCC(=O)Nc2nc(C)c(C)s2)nc1N				inactive	inactive	inactive	inactive
O=C(O)c1c2c(nc3ccccc13)/C(=C/c1cccc([N+](=O)[O-])c1)CCC2	172% (active)	64% (active)	199% (active)	inactive			
O=C(NN=C1c2ccccc2-c2ccccc21)c1ccccc1Br		37% (active)		inactive	inactive		inactive
Cc1cccc(NC(=O)CSc2ccc3nnc(-c4cccnc4)n3n2)c1				inactive	inactive	inactive	inactive
COc1ccc(N2CCN(C(=O)COC(=O)/C=C/c3ccc(OC(F)F)cc3)CC2)cc1	178% (active)	64.5% (active)	228% (active)	inactive			
O=C(NCC1CCCO1)c1ccccc1OCc1ccc(F)cc1 (stereo not given)				inactive	inactive	inactive	inactive
CN(C)c1nc(=Nc2cccc(Cl)c2)ss1	312% (active)	119% (active)	273% (active)	inactive			
N#Cc1ccccc1Oc1ccccc1C=O	143% (active)	39.5% (active)	160% (active)	inactive			
O=c1c2cc(Br)ccc2nc(-c2ccc([N+](=O)[O-])cc2)n1O	346% (active)	147% (active)	410% (active)	inactive			
COC(=O)c1ccccc1NC(=S)NC(NC(=O)c1ccco1)C(Cl)(Cl)Cl (stereo not given)	138% (active)	54% (active)	232% (active)	inactive			
Cc1ccc(C)c(NC(=S)N(Cc2ccco2)C(C)c2cccs2)c1 (stereo not given)				inactive	inactive	inactive	inactive
Oc1c(N=NC(=S)Nc2ccccc2F)c2ccccc2n1Cc1ccccc1	143% (active)	49% (active)	183% (active)	inactive			
CCOc1ccccc1C1CC(=O)Nc2cc3c(cc21)OCCO3 (stereo not given)				inactive	inactive	inactive	inactive
CC(C)Cn1c(=S)[nH]c2cc(Cl)ccc21	196% (active)	70.5% (active)	225% (active)	inactive			
CCOC(=O)NC(=S)Nc1ccc(C(C)(C)C)cc1Br	213% (active)	123% (active)	249% (active)	inactive			
Cc1ccccc1C(=O)NC1CC(C)(C)NC(C)(C)C1				inactive	inactive	inactive	inactive
Cc1ccc(NC(=S)N/N=C2/CCCCc3ccccc32)cc1	274% (active)	324% (active)	484% (active)	inactive			
OC[C@H]1O[C@H](OC[C@H]2O[C@H](OC[C@H]3O[C@H](O[C@]4(CO)O[C@H](CO)[C@@H](O)[C@@H]4O)[C@H](O)[C@@H](O)[C@@H]3O)[C@H](O)[C@@H](O)[C@H]2O)[C@H](O)[C@@H](O)[C@H]1O				inactive	inactive	inactive	inactive
CCCCN(CCCC)C(=S)NC(=O)c1ccccc1Cl	556% (active)	238% (active)	542% (active)	inactive			
O=C(N/N=C/c1ccccn1)c1sc2ccccc2c1Cl	156% (active)	41% (active)	207% (active)	inactive			
CC(C)c1ccc(NC(=O)C2CC(=O)N=C(N)S2)cc1 (stereo not given)	164% (active)	41.5% (active)	227% (active)	inactive			
Cc1ccc(O)c(C(=O)CC(=O)c2cccc(F)c2)c1		24% (active)	159% (active)	inactive	inactive		
O=C(NC(=S)NC1CCCCC1)c1ccc(Cl)cc1	202% (active)	262% (active)	390% (active)	inactive			
O=C(OCc1cccc([N+](=O)[O-])c1)c1ccncc1				inactive	inactive	inactive	inactive
O=C(NNc1ncc(C(F)(F)F)cc1Cl)c1c(Cl)cccc1Cl				inactive	inactive	inactive	inactive
Cc1cc(C)c(NC(=O)c2cn3c4c(c(N5CCN(C)CC5)c(F)cc4c2=O)OCC3C)c(C)c1 (stereo not given)				inactive	inactive	inactive	inactive
Cc1ccc2cccnc2c1NC(=S)NC(=O)c1ccccc1				inactive	inactive	inactive	inactive
Cc1nc(SC(C)C(=O)c2c(N)n(C)c(=O)n(C)c2=O)c2c(C)c(C)sc2n1 (stereo not given)	199% (active)	86% (active)	256% (active)	inactive			

— PubChem BioAssay
